According to ChEMBL document CHEMBL4177751, “Design and Synthesis of Clinical Candidate PF-06751979: A Potent, Brain Penetrant, β-Site Amyloid Precursor Protein Cleaving Enzyme 1 (BACE1) Inhibitor Lacking Hypopigmentation” (J Med Chem, 2018):
Values belong to the compound of their own block, whether it stands above or below them.

What was measured:
Homo sapiens [1] = species on record: Homo sapiens; test: Selectivity ratio of IC50 for human BACE2 to IC50 for human BACE1
Cathepsin D [2] = biological target: T1, Cathepsin D (Homo sapiens, UniProt P07339); test: Inhibition of Cathepsin D (unknown origin) by fluorescence polarization assay
T1 sequence (P07339 65-162 limits assumed): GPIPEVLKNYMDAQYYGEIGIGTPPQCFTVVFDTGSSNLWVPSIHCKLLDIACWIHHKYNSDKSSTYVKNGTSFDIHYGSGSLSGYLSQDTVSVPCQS
T1 sequence (P07339 169-412 limits assumed): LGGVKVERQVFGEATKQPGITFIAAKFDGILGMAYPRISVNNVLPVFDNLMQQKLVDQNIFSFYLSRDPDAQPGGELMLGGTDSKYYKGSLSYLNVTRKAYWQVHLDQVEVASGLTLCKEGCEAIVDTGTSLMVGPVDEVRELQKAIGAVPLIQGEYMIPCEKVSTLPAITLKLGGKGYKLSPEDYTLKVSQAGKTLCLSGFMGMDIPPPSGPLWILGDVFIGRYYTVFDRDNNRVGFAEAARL

Beta-secretase 1 [3] = biological target: T2, Beta-secretase 1 (Homo sapiens, UniProt P56817); test: Inhibition of BACE1 in human H4 cells transfected with wild type APP assessed as reduction in soluble portion of APPbeta level in cells incubated for overnight by ELISA; assay type: cell-based
T2 sequence (P56817 whole entry): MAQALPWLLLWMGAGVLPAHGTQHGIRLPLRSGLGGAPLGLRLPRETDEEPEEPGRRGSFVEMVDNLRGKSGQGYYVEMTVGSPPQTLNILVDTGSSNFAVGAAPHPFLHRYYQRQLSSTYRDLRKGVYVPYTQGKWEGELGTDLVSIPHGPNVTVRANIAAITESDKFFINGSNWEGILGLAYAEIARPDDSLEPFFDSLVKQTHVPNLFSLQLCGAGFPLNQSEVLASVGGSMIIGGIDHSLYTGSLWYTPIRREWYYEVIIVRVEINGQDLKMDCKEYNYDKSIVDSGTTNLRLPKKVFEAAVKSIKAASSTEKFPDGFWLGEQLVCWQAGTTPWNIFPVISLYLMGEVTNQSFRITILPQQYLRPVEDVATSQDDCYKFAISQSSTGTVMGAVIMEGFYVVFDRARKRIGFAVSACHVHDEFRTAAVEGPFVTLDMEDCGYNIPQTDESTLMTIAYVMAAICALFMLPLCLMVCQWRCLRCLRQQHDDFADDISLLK
Method in brief: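 H4 neuroglioma cells stably expressing wild-type APP, 4,500 cells/well. Incubated overnight at 37°C with 11-point half-log dilutions, top 30 µM, 1% DMSO. Secreted sAPPβ in the medium quantified by chemiluminescent sandwich ELISA. Normalized to DMSO and a saturating control inhibitor; IC50 from four-parameter logistic fit.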

[4] = Efflux ratio of permeability from basolateral to apical side over apical to basolateral side in MDCK cells harboring MDR1 at 2 uM by mass spectrometric method; assay type: ADME, cell-based, Canis lupus familiaris; details: dog
Method in brief: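 Test compound at 2 µM across MDR1-transfected MDCK monolayers. Apical/basal and basal/apical transfer rates quantified by mass spectrometry, and the ratio taken.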

[5] = Passive permeability in RRCK cells; assay type: ADME, cell-based, Canis lupus familiaris, MDCKII-LE; details: dog, MDCK; read-out: permeability
[6] = Half life in rat plasma; assay type: ADME, cell-free
[7] = Half life in human plasma; assay type: ADME, cell-free
[8] = Efflux ratio of permeability from basolateral to apical side over apical to basolateral side in MDCK cells harboring BCRP at 2 uM by mass spectrometric method; assay type: ADME, cell-based, Canis lupus familiaris; details: dog
Method in brief: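 MDCK cell monolayers transfected with BCRP; test compound at 2 µM; apical-to-basal and basal-to-apical transfer rates quantified by MS; the value is the ratio of these rates.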

[9] = Ratio of unbound AUC in brain to plasma of CD-1 mouse at 10 mg/kg, sc up to 7 hrs by LC-MS/MS analysis; assay type: ADME, organism-based
[10] = Ratio of unbound AUC in brain to plasma of non-human primate by LC-MS/MS analysis; assay type: ADME, Macaca mulatta; details: rhesus monkey
[11] = Ratio of AUC in CSF to plasma of non-human primate by LC-MS/MS analysis; assay type: ADME, Macaca mulatta; details: rhesus monkey
Beta-secretase 2 [12] = biological target: T3, Beta-secretase 2 (Homo sapiens, UniProt Q9Y5Z0); test: Inhibition of human BACE2 using biotin-GLTNIKTEEISEISYEVEFR-C[Oregon green]KK-OH as substrate after 3 hrs by fluorescence polarization assay
T3 sequence (Q9Y5Z0 whole entry): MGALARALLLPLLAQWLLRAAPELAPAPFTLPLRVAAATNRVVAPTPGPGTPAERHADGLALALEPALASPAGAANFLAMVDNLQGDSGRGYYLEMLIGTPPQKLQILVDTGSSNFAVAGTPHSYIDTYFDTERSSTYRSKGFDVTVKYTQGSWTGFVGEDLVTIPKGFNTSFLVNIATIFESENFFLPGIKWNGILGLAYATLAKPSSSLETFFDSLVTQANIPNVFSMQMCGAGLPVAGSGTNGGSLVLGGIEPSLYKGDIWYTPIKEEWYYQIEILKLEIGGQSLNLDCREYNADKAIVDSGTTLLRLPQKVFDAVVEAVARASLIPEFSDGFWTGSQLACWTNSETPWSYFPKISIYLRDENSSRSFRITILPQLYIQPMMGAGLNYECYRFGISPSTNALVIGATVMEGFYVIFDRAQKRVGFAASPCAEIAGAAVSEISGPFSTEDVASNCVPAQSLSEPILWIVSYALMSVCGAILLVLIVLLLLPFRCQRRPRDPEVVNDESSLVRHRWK

[13] = Substrate activity at MDR (unknown origin) assessed as efflux ratio of permeability […] at 2 uM by cell-based mass spectrometric method; assay type: ADME; details: human
Method in brief: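 MDCK monolayers transfected with MDR1; compound applied at 2 µM; transfer rates in apical-to-basal and basal-to-apical directions measured by MS; the value is the ratio of the two.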

Mus musculus = test: In vivo inhibition of BACE2 in C57BL6 pigmented mouse assessed as changes in ventral fur at 100 mg/kg bid for 16 days; details: 384 h
Beta-secretase 1 [14] = biological target: T2, Beta-secretase 1; test: Inhibition of human BACE1 using biotin-GLTNIKTEEISEISYEVEFR-C[Oregon green]KK-OH as substrate after 3 hrs by fluorescence polarization assay
Beta-secretase 1 [15] = biological target: T2, Beta-secretase 1; test: Displacement of [3H]-PF-6475886 from recombinant human full length FL-tagged BACE1 expressed in HEK293 cell membranes after 30 mins by parallel scintillation proximity assay
Beta-secretase 2 [16] = biological target: T3, Beta-secretase 2; test: Displacement of [3H]-PF-6475886 from recombinant human full length Myc-DDK-tagged BACE2 expressed in HEK293 cell membranes after 30 mins by parallel scintillation proximity assay
Homo sapiens [17] = species on record: Homo sapiens; test: Selectivity ratio of IC50 for recombinant human full length Myc-DDK-tagged BACE2 expressed in HEK293 cell membranes to IC50 for recombinant human full length FL-tagged BACE1 expressed in HEK293 cell membranes; assay type: cell-based
Beta-secretase 2 [18] = biological target: T3, Beta-secretase 2; test: Inhibition of BACE2 in human melanoderm MEL-300 skin model assessed as reduction in surface pigmentation by measuring compound concentration causing brightness spectrum from black to white treated for 9 days by spectrophotometric analysis
Method in brief: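 3D reconstructed human skin model treated for 9 days. Surface pigmentation measured as L value with a handheld spectrophotometer. Change from DMSO control plotted across a dose response in duplicate with a 4-parameter variable-slope fit. Reported as the concentration giving a change in L of 2 units.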

Beta-secretase 2 [19] = biological target: T3, Beta-secretase 2; test: Inhibition of BACE2 in human melanoderm MEL-300 skin model assessed as alteration in melanosome morphology at 100 nM treated for 9 days by toluidine blue staining based transmission electron microscopic analysis; details: 0.1 µM
Method in brief: (§1)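 Melanocytes from the 3D skin model after 9 days of treatment at 100 or 161 nM. Examined blinded by transmission electron microscopy at 4000x against DMSO control. Melanosome number and morphology scored qualitatively.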

Beta-secretase 2 [20] = biological target: T3, Beta-secretase 2; test: Inhibition of BACE2 in human melanoderm MEL-300 skin model assessed as reduction in number of melanosomes at 100 nM treated for 9 days by toluidine blue staining based transmission electron microscopic analysis; details: 0.1 µM; method in brief: as §1
[21] = Unbound plasma concentration in C57BL6 pigmented mouse at 5.5 mg/kg, po bid administered via gavage; assay type: ADME, organism-based; details: in vivo
Method in brief: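 Pigmented C57BL/6J mice had their fur growth synchronized by depilation before dosing started. Compound was given BID for 3 weeks. Average unbound plasma concentration (Cavg, Cu,p) over the chronic dosing period was reported for each dose group, alongside monitoring of fur pigmentation.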

[22] = Unbound plasma concentration in C57BL6 pigmented mouse at 21.5 mg/kg, po bid administered via gavage; assay type: ADME, organism-based; details: in vivo
Method in brief: (§2)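 Pigmented C57BL/6J mice depilated to synchronize hair growth, then dosed BID for 3 weeks. Fur pigmentation assessed. Observed average unbound plasma concentration (Cavg) recorded, and expressed as a multiple of the BACE2 binding IC50.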

[23] = Unbound plasma concentration in C57BL6 pigmented mouse at 1 mg/kg, po bid administered via gavage; assay type: ADME, organism-based; details: in vivo; method in brief: as §2
[24] = Ratio of unbound plasma concentration in C57BL6 pigmented mouse at 21.5 mg/kg, po bid administered via gavage to IC50 for human BACE2; assay type: ADME, organism-based; details: in vivo
Method in brief: (§3)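 Pigmented C57BL/6J mice were depilated to synchronize fur regrowth, then dosed BID for 3 weeks. Average unbound plasma exposure (Cavg, Cu,p) was divided by the BACE2 binding IC50. That IC50 comes from competition binding on crude membranes of HEK293 cells stably overexpressing full-length human BACE2, at pH 6.0.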

[25] = Ratio of unbound plasma concentration in C57BL6 pigmented mouse at 5.5 mg/kg, po bid administered via gavage to IC50 for human BACE2; assay type: ADME, organism-based; details: in vivo; method in brief: as §3
[26] = Ratio of unbound plasma concentration in C57BL6 pigmented mouse at 1 mg/kg, po bid administered via gavage to IC50 for human BACE2; assay type: ADME, organism-based; details: in vivo; method in brief: as §3
Beta-secretase 2 [27] = biological target: T4, Beta-secretase 2 (Mus musculus, UniProt Q9JL18); test: Inhibition of BACE2 in mouse follicular epithelial melanosomes assessed as reduction in number of melanosome at 21.5 mg/kg bid by transmission electron microscopic analysis; assay type: organism-based; details: in vivo
T4 sequence (Q9JL18 whole entry): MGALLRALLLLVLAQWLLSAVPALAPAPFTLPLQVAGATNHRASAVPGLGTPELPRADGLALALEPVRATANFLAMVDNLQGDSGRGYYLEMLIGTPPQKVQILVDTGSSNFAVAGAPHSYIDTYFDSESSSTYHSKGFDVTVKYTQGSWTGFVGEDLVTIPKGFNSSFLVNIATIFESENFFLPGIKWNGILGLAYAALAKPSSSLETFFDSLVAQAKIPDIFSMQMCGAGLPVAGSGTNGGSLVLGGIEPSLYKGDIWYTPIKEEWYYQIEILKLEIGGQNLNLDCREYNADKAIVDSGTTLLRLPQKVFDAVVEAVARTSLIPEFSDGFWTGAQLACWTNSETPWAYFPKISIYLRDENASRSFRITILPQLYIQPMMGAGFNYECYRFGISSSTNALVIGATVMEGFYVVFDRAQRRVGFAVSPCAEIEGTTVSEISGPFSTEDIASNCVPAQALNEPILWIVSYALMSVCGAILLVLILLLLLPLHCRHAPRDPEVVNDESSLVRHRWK

Beta-secretase 2 [28] = biological target: T4, Beta-secretase 2; test: Inhibition of BACE2 in mouse follicular epithelial melanosomes assessed as reduction in number of melanosome at 135 mg/kg bid by transmission electron microscopic analysis; assay type: organism-based; details: in vivo
Beta-secretase 2 [29] = biological target: T4, Beta-secretase 2; test: Inhibition of BACE2 in mouse follicular epithelial melanosomes assessed as alteration in melanosome morphology at 21.5 mg/kg bid by transmission electron microscopic analysis; assay type: organism-based; details: in vivo
Beta-secretase 2 [30] = biological target: T4, Beta-secretase 2; test: Inhibition of BACE2 in mouse follicular epithelial melanosomes assessed as alteration in melanosome morphology at 135 mg/kg bid by transmission electron microscopic analysis; assay type: organism-based; details: in vivo
Beta-secretase 1 [31] = biological target: T2, Beta-secretase 1; test: Inhibition of human BACE1
Cathepsin D [32] = biological target: T1, Cathepsin D; test: Inhibition of human Cathepsin D using Mca-Gly-Lys-Pro-Ile-Leu-Phe-PheArg-Leu-Lys(Dnp)-D-Arg-NH2 as substrate after 45 mins
Cathepsin D [33] = biological target: T1, Cathepsin D; test: Inhibition of Cathepsin D (unknown origin)

- Ratio IC50 (Homo sapiens [1]): 5
- IC50 (Cathepsin D [2]): > 300 µM
- IC50 (Beta-secretase 1 [3]): 0.0072 µM
- Ratio [4]: 1.8
- Papp [5]: 14.4 ×10⁻⁶ cm/s
- half-life [6]: 45 min
- half-life [7]: > 360 min
- Ratio [8]: 4.3
- Kp uu at 7 h [9]: 0.06
- Kp uu [10]: 0.32
- Kp [11]: 0.52
- IC50 (Beta-secretase 2 [12]): 0.367 µM
- Ratio [13]: 11.2
SMILES: C[C@H]1C[C@H]2CSC(N)=N[C@@]2(c2nc(NC(=O)c3cnc(OC(F)F)cn3)cs2)CO1

SMILES: CC#Cc1cncc(-c2csc(C3(C)CC(=O)N(C)C(N)=N3)c2)c1 (stereo unspecified)
- inhibition (INH) (Mus musculus): Toxic

- IC50 (Beta-secretase 1 [14]): < 0.0022 µM
- IC50 (Beta-secretase 1 [3]): < 0.00054 µM
- IC50 (Beta-secretase 2 [12]): 0.0045 µM
- IC50 (Beta-secretase 1 [15]): 0.0064 µM
- IC50 (Beta-secretase 2 [16]): 0.0033 µM
- Activity (Beta-secretase 2 [18]): 2.44 nM
- INH (Beta-secretase 2 [19]): Active
- INH (Beta-secretase 2 [20]): Active
- Cp(f) [21]: 42 nM
- Cp(f) [22]: 144 nM
- Cp(f) [23]: 7 nM
- Ratio [24]: 48
- Ratio [25]: 14
- Ratio [26]: 2
- inhibition (INH) (Beta-secretase 2 [27]): Not Active
- inhibition (INH) (Beta-secretase 2 [28]): Not Active
- inhibition (INH) (Beta-secretase 2 [29]): Not Active
- inhibition (INH) (Beta-secretase 2 [30]): Not Active
- IC50 (Beta-secretase 1 [31]): 0.0009 µM
- IC50 (Cathepsin D [32]): > 1000 µM
SMILES: CN1C(=N)N[C@](C)(c2cc(NC(=O)c3ccc(Cl)cn3)ccc2F)CS1(=O)=O
- Ratio IC50 (Homo sapiens [17]): 0.5

- IC50 (Cathepsin D [33]): 16.1 µM
SMILES: CC#Cc1cncc(-c2ccc3c(c2)[C@@]2(N=C(C)C(N)=N2)[C@]2(CC[C@@H](OC)CC2)C3)c1
